Assay outcomes as filed in PubChem BioAssay.
This is a sample that favours compounds with a hit; in the whole collection about 4.6% have one here.
GPR7 antagonist = human neuropeptides B/W receptor 1 antagonism. P48145. GPR7-expressing cells, fluorescence antagonist assay. inhibition, % at 4.4 µM. 1.1% of 290,000 active. AID 1861; in the data active means inhibition above about 16%, passing the limit was not always enough;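 further: cells stimulated with the agonist NPW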
OX1R antag-1 = antagonists of human orexin 1 receptor (OX1R); O43613; inhibition, % at 6.6 µM; 1.8% of 330,000 active; OX1R-expressing cells, FRET antagonist read-out; in the data active means inhibition mostly above about 38%, no sharp cut-off; inactive means mostly below about 40%
Target sequence (O43613 whole entry, looked up): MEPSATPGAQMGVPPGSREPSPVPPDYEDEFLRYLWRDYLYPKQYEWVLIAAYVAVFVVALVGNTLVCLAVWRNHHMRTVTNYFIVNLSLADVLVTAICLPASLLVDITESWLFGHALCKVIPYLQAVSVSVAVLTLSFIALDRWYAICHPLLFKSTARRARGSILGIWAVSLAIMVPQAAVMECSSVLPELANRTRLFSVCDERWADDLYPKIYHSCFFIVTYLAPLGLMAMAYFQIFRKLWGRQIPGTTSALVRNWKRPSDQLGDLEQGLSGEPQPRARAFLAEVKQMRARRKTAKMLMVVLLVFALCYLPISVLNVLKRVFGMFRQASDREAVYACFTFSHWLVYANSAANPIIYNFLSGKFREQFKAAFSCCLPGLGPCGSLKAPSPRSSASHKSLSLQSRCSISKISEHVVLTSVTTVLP
TAAR1 agonist = agonists of human TAAR1 | Q96RJ0 | CHO RD-HGA16 TAAR1, Fluo-8 calcium fluorescence; vehicle wells 0%, saturating PEA agonist 100% | activation, % at 3 µM | 0.99% of 360,000 active | AID 624467;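 active means activation above the mean activation of all test compounds in the run plus 3 SD, cut at about 38% in these data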
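System: CHO-derived RD-HGA16 cells with stable Gα16 and human TAAR1 / Times: 17-24 h plating, Fluo-8 75 min 37 °C, 30 min RT / Technique: calcium-sensitive Fluo-8 signal, excitation 470-495, emission 515-575 nm / Measure: % activation relative to PEA EC100 response / Benchmarks: DMSO and PEA EC100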
TAAR1 antag = antagonists of human TAAR1; Q96RJ0; 1.5% of 360,000 active; CHO RD-HGA16 TAAR1, Fluo-8 calcium fluorescence, antagonist; inhibition, % at 3 µM;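 active means inhibition above a per-plate cutoff, the mean inhibition of test compounds on that plate plus 3 SD, cut at about 49% in these data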
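Test system: hTAAR1-expressing CHO RD-HGA16 cells, Gα16-coupled; Probe or stimulus: EC80 β-phenethylamine stimulus; Compound dosing: single nominal final test compound concentration of 3 µM; Timing: 140 s kinetic read after compound, 140 s after agonist; Signal: Fluo-8 calcium-sensitive fluorescence; Measure: % inhibition of agonist calcium response; Controls: DMSO and EC80 PEA controls.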
CHO parental Ca = counter-screen: ATP calcium response change in parental CHO cells; 0.63% of 330,000 active; inhibition, % at 5.6 µM; parental CHO-K1, ATP-induced calcium, Fluo-8 fluorescence;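 active means inhibition above that plate's mean sample inhibition plus 3 SD, cut at about 26% in these data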
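Test system: untransfected parental CHO cell line. Compound: one dose, 5.6 µM nominal. Detection: intracellular calcium via Fluo-8 no-wash fluorescent dye. Measure: % inhibition. Benchmarks: ATP-challenged DMSO wells low, unchallenged DMSO wells high.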
OX1R antag-2 = blocks the human orexin 1 receptor. 0.43% of 330,000 active. CHO/OX1R cells, Fluo-8 calcium fluorescence, orexin A. inhibition, % at 5 µM;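 active means inhibition above its plate's threshold, mean inhibition of all tested compounds on the plate plus 3 SD, cut at about 37% in these data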
GPR7 antag conf = human GPR7 antagonism, confirmation assay | shares compounds with GPR7 antagonist | 52% of 2,400 active | GPR7-expressing cells, calcium fluorescence antagonist mode | AID 1952 | inhibition, % at 4.4 µM; in the data active means inhibition above about 24%;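 further: stimulated with the GPR7 agonist NPW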
MCHR1 antag = MCHR1 (human) antagonism in GPR7 counter-screen | shares compounds with GPR7 antagonist | MCHR1-expressing cells, fluorescence antagonist assay | inhibition, % at 4.4 µM | 62% of 2,400 active; in the data active means inhibition above about 22%
A number is an active result; - = inactive; . = not tested or not shown.

SMILES	GPR7 antagonist	OX1R antag-1	TAAR1 agonist	TAAR1 antag	CHO parental Ca	OX1R antag-2	GPR7 antag conf	MCHR1 antag
Cc1cc(C[n+]2cc(Cl)ccc2N)c2ncccc2c1	23	-	-	-	-	-	29	24
COC(=O)[C@@]12C[C@@H](CC(=O)NCCCCc3ccccc3)C(=O)N(Cc3ccco3)C1=CCC(C)(C)C2	.	.	-	-	.	.	.	.
CCC1CCCCN1S(=O)(=O)c1ccc(NC(=O)c2nc(S(C)(=O)=O)ncc2Cl)cc1 (centres undefined)	74	53	-	56	55	53	90	101
Cc1nc2ccc(C(=O)N3CCCC(CO)(Cc4ccc(F)cc4F)C3)cc2nc1C (centres undefined)	32	-	-	-	-	-	-	-
COc1cc([N+](=O)[O-])ccc1NC(=O)Nc1ccc2c(c1)OCCO2	-	-	-	-	-	-	.	.
COc1ccc(Nc2nnc(-c3ccc(C(=O)NCCO)cc3)c3ccccc23)cc1	60	-	-	-	-	-	-	36
O=C(c1ccc(Cl)cc1)C(CN1CCCC1)c1ccccc1 (centres undefined)	74	-	-	-	-	-	46	87
C#CCNC(=O)C1=C[C@H](c2cn(C(C)=O)c3ccccc23)C[C@H](OCc2ccc(CO)cc2)O1	38	-	44	49	-	-	-	38
Cc1nc2c(-c3ccc(F)cc3)c(C)nn2c(C)c1CCC(=O)N1CCN(c2ccc(F)cc2)CC1	-	-	-	-	-	-	.	.
N#Cc1ccc(CN2CCN(CC(=O)NCCc3ccc(Cl)cc3Cl)CC2)cc1	22	-	-	-	-	-	31	-
O=C(CSc1nncc2ccccc12)Nc1cccc(O)c1	-	-	-	-	-	-	.	.
O=C(c1ccc2c(c1)OCO2)N(CC1CCCO1)C1(C(=O)NC2CCCC2)CCCCC1 (centres undefined)	32	-	-	-	-	-	31	-
Cc1ncc(CO)c(CO)c1OCC(O)CN1CCN(c2ccc(F)cc2)CC1 (centres undefined)	.	.	-	-	.	.	.	.
CC1CCCCC1NC(=O)CN1C(=O)CSc2cc(S(=O)(=O)N3CCCCCC3)ccc21 (centres undefined)	28	-	-	-	-	-	-	-
N#Cc1ccc(S(=O)(=O)N2CCCN(c3ccc(C(F)(F)F)cn3)CC2)cc1	24	-	-	-	-	-	-	-
N=c1c(C(=O)NCCc2ccccc2)cc2c(=O)n3ccccc3nc2n1CCCN1CCOCC1	36.6	44.8	-	-	-	-	34.6	-
CCOC(=O)c1cccc(C2=CC(=O)C[C@H](c3ccc(Cl)cc3)C2)c1	.	-	-	-	-	-	.	.
COc1ccc(/C=C2\SC(=O)N(CC(=O)Nc3ccc(F)cc3)C2=O)cc1O	28.6	-	-	-	-	-	-	-
CCCCCCCCCCOC(=O)Cn1c(COc2cccc(C)c2)[n+](C)c2ccccc21	45	-	42	65	65	75	68	85
CCOc1ccc(OCCNC(=O)c2oc3ccccc3c2COC)cc1	.	-	-	-	-	-	.	.
COc1cccc(/C=N/NC(=O)Cn2nc(C)c([N+](=O)[O-])c2C)c1O	-	-	-	-	-	-	.	.
Cc1ccc(NC2CCCN(C(=O)c3ccc(C)c(N4CCNC4=O)c3)C2)cc1C (centres undefined)	-	-	.	.	-	-	.	.
CN1CCN(c2oc(COc3ccc(-c4ccccc4)cc3)nc2C#N)CC1	27	-	-	-	-	-	-	41
CCN(CC)S(=O)(=O)c1ccc(NC(=O)c2ccc(N(C)S(C)(=O)=O)cc2)cc1	32	-	-	-	-	-	44	58
CCN(CC)c1ccc(N2C(=O)C3CCCCC3C2=O)cc1[N+](=O)[O-] (centres undefined)	-	-	-	-	-	-	.	.
SMILES	GPR7 antagonist	OX1R antag-1	TAAR1 agonist	TAAR1 antag	CHO parental Ca	OX1R antag-2	GPR7 antag conf	MCHR1 antag
O=S1(=O)CCSC[C@@H](CN2CCOCC2)N1	.	.	-	-	.	.	.	.
FC(F)Oc1ccc(C2=Nn3c(nnc3-c3ccccc3Cl)SC2)cc1OCC1CC1	.	-	-	-	-	-	.	.
CCCCCCn1c2c(c(=N)c3c1CCC3)CCC2	37	-	-	-	-	-	42	46
O=C(Nc1cccc(S(=O)(=O)N2CCCCC2)c1)c1ccc2c(=O)n3c(nc2c1)CCCCC3	28	-	-	61	-	-	-	77
CC(Oc1ccc(NC(=O)c2ccco2)cc1)C(=O)N1c2ccccc2CC1C (centres undefined)	35	-	-	-	-	-	-	-
CN1CCN(C(=S)NC(=O)c2ccco2)CC1	-	-	-	-	-	-	.	.
COc1ccc(CN(C)Cc2nc(Cc3cccc(F)c3)no2)c2cccnc12	29.8	-	-	-	-	-	-	42.9
CCN(C(=O)COC(=O)Cn1cnc2c1c(=O)n(C)c(=O)n2C)C1CCS(=O)(=O)C1 (centres undefined)	28.7	-	-	-	-	-	-	-
CN(Nc1cccc(Cl)c1)c1cccc(Cl)c1	.	.	-	-	.	.	.	.
CCN1C(=O)c2cccc3c(S(=O)(=O)NCc4ccccc4)ccc1c23	.	-	-	-	-	-	.	.
CCCCNC(=O)C1(C)CCN1C(=O)c1cncc(Br)c1 (centres undefined)	.	.	-	-	.	.	.	.
CCCC(C)C(=O)Nc1ncc(S(=O)(=O)c2ccc([N+](=O)[O-])cc2)s1 (centres undefined)	64.6	-	89.5	62.2	-	-	69.9	87.1
Cc1occc1C(=O)Nc1cccc(C(=O)O)c1	26	-	-	-	-	-	-	-
CCn1cc(C(=O)N2CCN(c3ccc(OC)cc3)CC2)c2cc(OC)c(OC)cc2c1=O	39	-	-	-	-	-	-	-
C/C(N)=C(/C#N)C(=O)CSc1nc(-c2ccccc2)c(-c2ccccc2)o1	-	-	-	-	-	-	.	.
C/C(CC(=O)Nc1cccc(C(F)(F)F)c1)=N\NC(=O)c1cnccn1	-	-	-	-	-	-	.	.
COC(=O)c1c(NC(=O)CN2CCCC(C)C2)c2c(C)cccc2n1C (centres undefined)	25.9	-	-	-	-	-	-	27.1
COC(=O)c1cc(NC(=O)c2c(-c3c(Cl)cccc3Cl)noc2C)ccc1N1CCOCC1	24	-	-	-	-	-	-	-
CCCCCCCCN1C(=O)[C@@H](CC(=O)N2CCN(C(=O)OCC)CC2)C[C@@]2(C(=O)OC)C1=C[C@H](C(C)(C)C)O[C@@H]2C	.	.	-	-	.	.	.	.
